The subject of series [1] is PBMC. The experiment in a line: Cytotoxicity against human PBMCs assessed as residual metabolic activity at 20 uM in presence of PMA and ionomycin after 18 hrs by MTS assay. It counts as ADME, cell-based. Summed up:
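Human PBMC (1 × 10^6 cells/mL, triplicate) given 20 μM compound together with PMA 3.33 ng/mL and ionomycin 500 nM for 18 h. MTS metabolic activity compared with the PMA/ionomycin-only control.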
In general terms: Formazan colour is commonly taken as a measure of viable cells.

The target of series [2] is Toll-like receptor 3 (Homo sapiens) (UniProt O15455). The experiment in a line: Agonist activity at human TLR3 expressed in Ramos blue cells assessed as stimulation of NF-kB/AP-1 activity at 20 uM incubated for 18 hrs using quanti blue assay based SEAP reporter gene assay. The class given is functional, cell-based. Summed up: (§1)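 Ramos-Blue control cells (TLR3/7/9 and Nod1, no Nod2; stable NF-κB/AP-1-inducible SEAP reporter) at 1 × 10^6 cells/mL, exposed 18 h to 20 μM compound. SEAP in supernatant read with QUANTI-Blue reagent (3 h, 37 °C), absorbance 640 nm; activity compared with untreated cells.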
On the technique in general: In a reporter assay the amount or activity of a reporter protein is the signal.

The subject of series [3] is PBMC. Description: Immunomodulatory activity in human PBMCs assessed as increase in PMA/ionomycin-induced IL6 release at 20 uM incubated for 18 hrs by multiplexed cytokine assay. It counts as functional, cell-based. The method in brief: (§2)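 Ficoll-isolated human PBMC, 1 × 10^6 cells per well, treated with 20 μM compound (DMSO ≤0.1%) plus PMA 3.33 ng/mL and ionomycin 500 nM for 18 h at 37 °C, 5% CO2. Cell-free supernatant cytokines measured by CBA human inflammatory kit on a flow cytometer against recombinant standards. Reported as % of PMA/ionomycin-only release; duplicates, three experiments, three donors.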

The subject of series [4] is PBMC. Description: Immunomodulatory activity in human PBMCs assessed as increase in PMA/ionomycin-induced TNFalpha release at 20 uM incubated for 18 hrs by multiplexed cytokine assay. It counts as functional, cell-based. Summed up:
as §2

For series [5], the system named is PBMC. The experiment in a line: Immunomodulatory activity in human PBMCs assessed as increase in PMA/ionomycin-induced IL-12p70 release at 20 uM incubated for 18 hrs by multiplexed cytokine assay. The class given is functional, cell-based. The method in brief:
as §2

Series [6] relates to PBMC. Description: Immunomodulatory activity in human PBMCs assessed as increase in PMA/ionomycin-induced IL8 release at 20 uM incubated for 18 hrs by multiplexed cytokine assay. It counts as functional, cell-based.
The subject of series [7] is PBMC. The experiment in a line: Immunomodulatory activity in human PBMCs assessed as increase in PMA/ionomycin-induced IL-1beta release at 20 uM incubated for 18 hrs by multiplexed cytokine assay. The class given is functional, cell-based. Summed up:
as §2

The target in series [8] is T1, Toll-like receptor 9 (Homo sapiens) (UniProt Q9NR96).
T1 sequence (whole entry): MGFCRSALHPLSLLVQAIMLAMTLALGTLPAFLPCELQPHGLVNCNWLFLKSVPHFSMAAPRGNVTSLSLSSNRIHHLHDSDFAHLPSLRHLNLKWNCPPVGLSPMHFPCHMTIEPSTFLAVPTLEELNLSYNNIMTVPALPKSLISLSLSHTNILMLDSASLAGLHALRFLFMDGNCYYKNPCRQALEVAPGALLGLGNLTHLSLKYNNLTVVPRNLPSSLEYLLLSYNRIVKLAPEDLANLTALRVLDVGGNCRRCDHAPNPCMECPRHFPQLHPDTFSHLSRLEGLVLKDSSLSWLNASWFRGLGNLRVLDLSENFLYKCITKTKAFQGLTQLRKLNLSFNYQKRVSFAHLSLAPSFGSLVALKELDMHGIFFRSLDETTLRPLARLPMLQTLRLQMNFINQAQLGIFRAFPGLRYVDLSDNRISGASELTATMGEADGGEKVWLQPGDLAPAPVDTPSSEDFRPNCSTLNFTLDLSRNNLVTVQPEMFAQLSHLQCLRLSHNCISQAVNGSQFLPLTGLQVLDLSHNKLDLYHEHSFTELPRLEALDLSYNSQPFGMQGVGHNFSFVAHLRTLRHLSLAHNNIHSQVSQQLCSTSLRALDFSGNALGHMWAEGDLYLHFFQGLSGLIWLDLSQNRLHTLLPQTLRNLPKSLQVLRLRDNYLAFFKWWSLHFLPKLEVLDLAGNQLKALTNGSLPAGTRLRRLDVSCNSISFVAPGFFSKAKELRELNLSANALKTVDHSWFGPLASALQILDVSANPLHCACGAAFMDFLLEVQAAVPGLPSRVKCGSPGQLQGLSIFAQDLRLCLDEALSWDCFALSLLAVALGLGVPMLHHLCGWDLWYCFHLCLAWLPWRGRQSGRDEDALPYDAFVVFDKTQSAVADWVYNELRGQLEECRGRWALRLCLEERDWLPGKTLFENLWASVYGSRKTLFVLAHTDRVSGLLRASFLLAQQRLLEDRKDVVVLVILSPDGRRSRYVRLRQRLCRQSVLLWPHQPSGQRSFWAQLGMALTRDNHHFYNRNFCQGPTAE
Description: Agonist activity at human TLR9 expressed in Ramos blue cells assessed as stimulation of NF-kB/AP-1 activity at 20 uM incubated for 18 hrs using quanti blue assay based SEAP reporter gene assay. The class given is functional, cell-based. The method in brief:
as §1

The target of series [9] is T2, Nucleotide-binding oligomerization domain-containing protein 1 (Homo sapiens) (UniProt Q9Y239).
T2 sequence (whole entry): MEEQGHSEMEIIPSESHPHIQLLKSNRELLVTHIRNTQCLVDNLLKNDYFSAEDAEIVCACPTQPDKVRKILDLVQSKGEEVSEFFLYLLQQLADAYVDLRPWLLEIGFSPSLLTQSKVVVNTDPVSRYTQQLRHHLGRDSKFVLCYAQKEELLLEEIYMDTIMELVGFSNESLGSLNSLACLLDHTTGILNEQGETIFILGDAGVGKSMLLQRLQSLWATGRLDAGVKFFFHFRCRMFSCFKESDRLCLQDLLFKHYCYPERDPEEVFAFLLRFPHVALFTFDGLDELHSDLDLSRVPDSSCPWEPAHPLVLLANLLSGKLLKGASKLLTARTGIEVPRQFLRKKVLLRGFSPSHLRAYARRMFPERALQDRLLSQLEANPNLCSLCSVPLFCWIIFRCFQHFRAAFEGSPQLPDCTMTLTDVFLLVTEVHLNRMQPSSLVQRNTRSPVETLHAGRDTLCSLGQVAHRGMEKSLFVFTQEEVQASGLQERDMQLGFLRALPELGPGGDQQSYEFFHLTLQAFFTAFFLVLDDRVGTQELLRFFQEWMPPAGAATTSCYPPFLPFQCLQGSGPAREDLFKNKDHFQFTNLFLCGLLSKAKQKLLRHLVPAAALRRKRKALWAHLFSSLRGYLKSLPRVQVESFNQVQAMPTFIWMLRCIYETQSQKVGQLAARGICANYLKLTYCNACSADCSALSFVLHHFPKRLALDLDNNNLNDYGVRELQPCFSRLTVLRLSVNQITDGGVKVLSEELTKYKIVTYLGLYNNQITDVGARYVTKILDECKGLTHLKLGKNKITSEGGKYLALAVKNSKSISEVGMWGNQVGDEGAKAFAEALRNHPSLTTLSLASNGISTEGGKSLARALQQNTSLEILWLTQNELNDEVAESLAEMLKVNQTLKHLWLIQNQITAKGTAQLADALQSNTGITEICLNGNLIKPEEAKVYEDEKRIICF
The experiment in a line: Agonist activity at human NOD1 expressed in Ramos blue cells assessed as stimulation of NF-kB/AP-1 activity at 20 uM incubated for 18 hrs using quanti blue assay based SEAP reporter gene assay. The class given is functional, cell-based. The method in brief:
as §1

The source made the active and inactive calls. The rule behind the calls is not given here.

Toll-like receptor 3 (Homo sapiens), sequence (O15455 whole entry): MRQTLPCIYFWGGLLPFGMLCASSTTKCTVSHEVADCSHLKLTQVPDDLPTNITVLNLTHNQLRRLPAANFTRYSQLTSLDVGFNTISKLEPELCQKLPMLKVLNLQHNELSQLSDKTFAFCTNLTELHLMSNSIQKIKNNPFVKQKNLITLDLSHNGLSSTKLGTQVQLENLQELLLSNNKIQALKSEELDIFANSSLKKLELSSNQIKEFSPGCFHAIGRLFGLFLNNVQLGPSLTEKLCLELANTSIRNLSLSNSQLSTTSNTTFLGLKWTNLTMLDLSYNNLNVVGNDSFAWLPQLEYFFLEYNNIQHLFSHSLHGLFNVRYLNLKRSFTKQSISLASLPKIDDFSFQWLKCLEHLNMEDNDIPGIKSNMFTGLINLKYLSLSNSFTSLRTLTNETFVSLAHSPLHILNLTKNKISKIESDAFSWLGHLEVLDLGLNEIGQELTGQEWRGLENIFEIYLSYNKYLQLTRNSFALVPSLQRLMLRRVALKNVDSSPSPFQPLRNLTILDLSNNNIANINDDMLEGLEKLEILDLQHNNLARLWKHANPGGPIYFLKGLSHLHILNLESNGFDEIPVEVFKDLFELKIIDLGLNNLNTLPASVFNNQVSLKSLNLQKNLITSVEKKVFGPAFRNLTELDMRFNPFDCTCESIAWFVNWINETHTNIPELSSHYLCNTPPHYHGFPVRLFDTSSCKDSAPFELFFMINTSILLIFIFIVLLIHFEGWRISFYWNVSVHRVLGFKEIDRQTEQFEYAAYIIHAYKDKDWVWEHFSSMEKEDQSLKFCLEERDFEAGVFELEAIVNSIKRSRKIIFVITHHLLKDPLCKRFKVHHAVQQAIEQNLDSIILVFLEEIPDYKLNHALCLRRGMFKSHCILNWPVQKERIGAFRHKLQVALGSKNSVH

In the case of `CCOC(=O)CC[C@@H](NC(=O)[C@H](C)NC(=O)CCCCN1C(=O)c2ccccc2S1(=O)=O)C(N)=O`, the Activity entry in the series on PBMC [1] is given as “Non-toxic”. For the same compound, the result (in series [2]; with PBMC [3]; in the series on PBMC [4]; in the series on PBMC [5]; in the series on PBMC [6]; in the series on PBMC [7]) was inactive. Also, the result in series [8] and in series [9] was inactive.

For `CCOC(=O)CC[C@@H](NC(=O)[C@H](C)NC(=O)COCCN1C(=O)c2ccccc2S1(=O)=O)C(N)=O`, the Activity entry with PBMC [1] was “Non-toxic”. For the same compound, the outcome (in series [2]; in the series with PBMC [3]; with PBMC [4]; with PBMC [5]; in the series with PBMC [6]; with PBMC [7]) was inactive. Further, the result in series [8] and in series [9] was inactive.

Take `CCOC(=O)CC[C@@H](NC(=O)[C@H](C)NC(=O)COCCN1C(=O)c2ccccc2S1(=O)=O)C(=O)OCC`: the Activity entry in the series on PBMC [1] is on record as “Non-toxic”. The result (in series [2]; in the series on PBMC [3]; with PBMC [4]; with PBMC [5]; in the series with PBMC [6]; in the series on PBMC [7]) was inactive. The result in series [8] and in [9] was inactive.

On to `CCOC(=O)CC[C@@H](NC(=O)[C@H](C)NC(=O)CNC(=O)c1cc2ccccc2[nH]1)C(=O)OCC`, for which the Activity entry with PBMC [1] was “Non-toxic”. For the same compound, the result (in series [2]; in the series on PBMC [6]; in series [8]; in series [9]) was inactive. The outcome in the series with PBMC [3], in the series on PBMC [4], in the series on PBMC [5] and with PBMC [7] was Active.

In the case of `CCCCOC(=O)[C@@H](CCC(N)=O)NC(=O)[C@H](C)NC(=O)[C@@H](C)O[C@H]1[C@H](O)[C@@H](CO)OC(O)[C@@H]1NC(C)=O` (stereo not given in full) [MURABUTIDE], the Activity entry with PBMC [1] was “Non-toxic”. Moreover, the outcome (in series [2]; in the series with PBMC [6]; in [8]; in series [9]) was inactive. For the same compound, the result in the series on PBMC [4], in the series on PBMC [5] and in the series with PBMC [7] was Active.

As for `CCOC(=O)CC[C@@H](NC(=O)[C@H](C)NC(=O)CCCCN1C(=O)c2ccccc2S1(=O)=O)C(=O)OCC`, the Activity entry with PBMC [1] is given as “Non-toxic”. In addition, the result (in series [2]; in the series with PBMC [3]; in the series on PBMC [4]; in the series with PBMC [5]; in the series on PBMC [6]; in the series on PBMC [7]) was inactive. Also, the outcome in series [8] and in series [9] was inactive.

As to `CCOC(=O)CC[C@@H](NC(=O)[C@H](C)NC(=O)C1=C2c3ccccc3S(=O)(=O)N2CCC1)C(=O)OCC`, the Activity entry in the series on PBMC [1] is reported as “Non-toxic”. Also, the outcome (in series [2]; with PBMC [6]; in series [8]; in [9]) was inactive. In addition, the result in the series with PBMC [3], in the series with PBMC [5] and with PBMC [7] was Active.

With `CCOC(=O)CC[C@@H](NC(=O)[C@H](C)NC(=O)CNC(=O)c1cc2ccccc2[nH]1)C(N)=O`, the Activity entry with PBMC [1] is recorded as “Non-toxic”. Moreover, the outcome (in series [2]; in the series with PBMC [3]; in the series with PBMC [4]; in the series with PBMC [5]; in the series on PBMC [6]; in the series with PBMC [7]) was inactive. Moreover, the outcome in [8] and in [9] was inactive.

The record behind these values is ChEMBL document CHEMBL2163344, “Immunomodulatory properties of novel nucleotide oligomerization domain 2 (nod2) agonistic desmuramyldipeptides” (J Med Chem, 2012).
